Laboratory results from PMC4893941 (Journal of medicinal chemistry, 2016).

Assays:
[1] = tested on: human hCMEC/D3 brain endothelial cell monolayers; test: BBB permeability across hCMEC/D3 cell monolayers; format: in vitro ADME; details: hCMEC/D3 monolayer; for Pe (permeability coefficient): 50 μM in transport buffer, 0–45 min
How it was run: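 hCMEC/D3 cells were grown 48 h on 0.4 μm PET Transwell inserts in EBM-2 with 5% FBS, hydrocortisone, ascorbate, lipid concentrate, HEPES and bFGF. Monolayers were checked by microscopy. Test compound or lucifer yellow (50 μM) in HBSS/HEPES/pyruvate transport buffer was added to the upper chamber at 37 °C. Inserts were moved to fresh buffer at 10 and 25 min, and the lower chamber was sampled at 10, 25 and 45 min. Fluorescence was read at 485/590 nm (compound) or 425/538 nm (LY) against standard curves. Pe came from clearance-slope fits, cell inserts minus cell-free inserts, in triplicate.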

human glioma T98G cells = test: Time-dependent cellular uptake; format: cell-based; details: 10 μM; for cellular uptake after 24 h, fold higher than 7: relative to BODIPY 7
How it was run: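 T98G glioma cells were seeded at 15 000/well in EMEM with 10% FBS and grown 24 h. They were then exposed to 10 μM test compound for 0, 1, 2, 4, 8 or 24 h, PBS-washed and lysed in 0.25% Triton X-100/PBS. Fluorescence at 485/590 nm was read against compound standard curves (0.3125–10 μM). Cell number came from a CyQuant cell standard curve, and uptake was expressed as nM per cell.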

[2] = Octanol–water partition coefficients; format: physicochemical; details: 1-octanol/water partition, UV–vis absorbance
How it was run: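 Octanol and water were mutually presaturated. A 64 μM stock of test compound in water-saturated octanol was vortexed 10 min with water. After phase separation, the octanol layer was diluted and its UV–vis absorbance read. log P was calculated from octanol absorbance before versus after partitioning and the water/octanol phase volumes.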

Substance | Pe (permeability coefficient) [1] | cellular uptake at 24 h (human glioma T98G cells) | cellular uptake after 24 h, fold higher than 7 (human glioma T98G cells) | log P [2] | Pe relative to LY ([1]; relative to lucifer yellow)
8-(1,2-Carboranyl-1-thio)-1,3-dimethyl-BODIPY [2b] | 6.0 ± 1.0 × 10^−5 cm/s | 0.36 ± 0.03 nM/cell | 106 fold | 1.69 | –
8-(1,2-Carboranyl-1-thio)-2-ethyl-1,3,6,7-tetramethyl-BODIPY [5b] | 2.6 ± 0.9 × 10^−5 cm/s | 1.5 ± 0.05 nM/cell | about 436 fold | 1.95 | –
8-(1,2-Carboranyl-1-thio)-3-chloro-2-ethyl-1,3,6,7-tetramethyl-BODIPY [6b] | 5.4 ± 0.6 × 10^−5 cm/s | 0.46 ± 0.06 nM/cell | 135 fold | 1.93 | –
8-(1,2-Carboranyl-1-thio)-BODIPY [1b] | 16.4 ± 3.3 × 10^−5 cm/s | 0.23 ± 0.05 nM/cell | 67 fold | 1.50 | 7 fold
8-[4-(2-Methyl-1,2-carboranyl)methylphenyl]-BODIPY [compound 4] | – | 0.41 ± 0.03 nM/cell | 118 fold | 2.11 | –
lucifer yellow [LY, reference compound] | 2.2 ± 0.8 × 10^−5 cm/s | – | – | – | –
